Only some compounds are listed: those with a hit (about 2.6% of all), similar ones and a draw of the others.
MITF act – activators of MITF-driven TRPM1 promoter activity in SK-MEL-5 cells; SK-MEL-5 TRPM1-promoter luciferase, 24 h; % of positive control, neutral wells = 0; activation, % at 12.5 µM; 300,000 tested, 0.75% active; AID 588334;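 active = mean activation of at least 80% with every replicate also reaching 80%; inconclusive = mean reaches 80% but some replicate falls short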
Wnt bcat act – Wnt/beta-catenin pathway activation. Wnt/beta-catenin reporter cell assay, activator, plate reader. activation, % at 9.35 µM. 300,000 tested, 1.2% active. AID 743398; in the data active = activation above about 30%, passing the limit was not always enough; inconclusive = no clear call, values can overlap the other calls
Vif imaging – blocks HIV Vif function; AID 602346; 340,000 tested, 0.35% active; inhibition, % at 7.49 µM; HEK293T cells, Vif self-association by quenched fluorescence, imaging, 24 h; in the data active = inhibition above about 50%, passing the limit was not always enough; inconclusive = no clear call, values can overlap the other calls; inactive = below about 31%
esBAF inh – blocks esBAF chromatin remodeling in mouse ES cells. AID 602393. 350,000 tested, 2% active. Bmi1-luciferase knock-in reporter, 24 h; 100% = twice the neutral-well signal. reporter increase, % at 12.5 µM; in the data active = activation above about 40%; inconclusive = no clear call, values can overlap the other calls;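 note: a rise in the Bmi1 reporter signal indicates esBAF inhibition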
Xi reactivation – X-chromosome reactivation activator; activation, % at 7.58 µM; 360,000 tested, 0.055% active; XiGFP mouse fibroblasts, % GFP-positive cells imaging, 3 d; cells co-treated with 5-aza-dC sensitizer; scaled so ellipticine positive control = 100%;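 active = mean normalized replicate activation at least 10% and every replicate at or above 10%; inconclusive = only one of the two criteria met; inactive = mean below 10% and not all replicates reach 10%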
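Material: SV40-immortalized XiGFP fibroblast cells, line 68-5-11 | Buffer or medium: DMEM containing 5-aza-dC | Dosing: One concentration, pinned | Times: 3 d treatment, 15 min room-temperature fixation | Controls: Ellipticine 6 µM positive control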
Hits are given with their value; i = inactive; ? = inconclusive; nt = no result given.

SMILES	MITF act	Wnt bcat act	Vif imaging	esBAF inh	Xi reactivation
CC1=NN(C(N)=S)C(=O)C1N=Nc1ccc(Cl)cc1Cl (centres undefined)	nt	i	i	79	i
CN1CCN(c2ccc(NC(=S)NC(=O)/C=C/c3ccco3)cc2)CC1	i	i	i	45	i
COCC(=O)N1[C@@H](CO)[C@@H](c2ccccc2)C12CN(C(=O)c1cccnc1)C2	nt	nt	nt	nt	i
Cc1ccccc1Nc1nc(N)nc(CSc2ccc(F)cc2)n1	89.2	i	i	?	i
Cc1nc(CSc2nnc(N)s2)cs1	i	i	i	nt	i
C[C@@H]1CN([C@@H](C)CO)C(=O)c2cc(NS(C)(=O)=O)ccc2O[C@@H](C)CCCCO[C@H]1CN(C)Cc1ccc(C(F)(F)F)cc1	nt	nt	nt	nt	i
Cc1noc(C)c1NC(=O)N(C)C[C@@H]1Oc2ncc(C#CC3CCCCC3)cc2C(=O)N([C@@H](C)CO)C[C@@H]1C	nt	nt	nt	i	i
COc1ccc(S(=O)(=O)N(C)C[C@@H]2Oc3c(NS(=O)(=O)c4ccc(Cl)cc4)cccc3C(=O)N([C@@H](C)CO)C[C@@H]2C)cc1	nt	nt	nt	i	i
O=C(NC(=O)c1ccc(C(F)(F)F)cc1)Nc1ccc(-c2cnco2)cc1	nt	i	i	nt	i
O=C(NC(=S)NC1CCCCC1)c1ccc(F)cc1	i	i	i	60	i
Cc1ccc(-c2cc(C(F)(F)F)n3ncc(C(=O)O)c3n2)cc1	i	nt	i	i	nt
COc1ccc(/C=C/C(=O)C2C(=O)C=C(C)OC2=O)cc1O (centres undefined)	i	35	i	51	i
COc1ccccc1NC(=O)CCC(=O)Nc1nnc(C2CCCCC2)s1	i	34	i	i	i
CCc1ccc(Oc2cc(C)nc(N)n2)cc1	i	nt	nt	61	nt
CO[C@H]1CN(C)C(=O)c2cc(NC(=O)Nc3ccc4c(c3)OCO4)ccc2OC[C@H](C)NC[C@@H]1C	nt	nt	nt	55	i
Cc1ccc(C(=O)NC2CCCCC2)cc1	88	i	i	i	nt
C[C@@H]1CN([C@H](C)CO)C(=O)c2cc(C#Cc3cccc(F)c3)cnc2O[C@@H]1CN(C)CC1CC1	nt	nt	nt	nt	i
C[C@@H]1CN([C@H](C)CO)C(=O)c2cc(N(C)C)ccc2O[C@@H]1CN(C)Cc1ccc(-c2ccccc2)cc1	nt	nt	nt	i	i
CC(C)C(OC(=O)C1=Cc2ccccc2OC1)C(=O)NCC1CCCO1 (centres undefined)	i	36	i	i	i
CC1=NN(C(N)=S)C(=O)C1N=Nc1ccccc1Cl (centres undefined)	i	i	i	i	i
CN1CCN(c2ccc(NC(=O)c3ccc(-c4ccccc4F)o3)cc2)CC1	i	49	i	i	i
O=C(C[C@H]1CC[C@@H](NC(=O)c2ccccn2)[C@H](CO)O1)NCc1cc(F)cc(F)c1	nt	nt	nt	i	i
Cc1cc(NC(=O)CSc2nc3ccccc3c(=O)n2-c2ccccc2)no1	i	nt	54.9	nt	nt
N/C(=N/OC(=O)c1cccc([N+](=O)[O-])c1)c1cccc([N+](=O)[O-])c1	i	i	i	nt	i
O=c1c(O)c(-c2ccc3c(c2)OCO3)oc2ccccc12	i	nt	i	55	nt
SMILES	MITF act	Wnt bcat act	Vif imaging	esBAF inh	Xi reactivation
O=c1cc(-c2ccc(O)c(O)c2)oc2cc(O)cc(O)c12	101	i	i	i	i
CC(C)[C@@H]1CC=CC[C@H](C)Oc2ccccc2C(=O)N(C)[C@@H](C)C(=O)N1 (mixture of isomers)	nt	nt	nt	nt	i
COc1ccc(NC(=O)c2cccc(S(=O)(=O)N3CCN(C)CC3)c2)c(OC)c1	i	i	54	i	i
Cc1nn(-c2ccccc2)c2sc(C(=O)N3CCOCC3)cc12	i	nt	i	44	nt
O=c1c2ccccc2sc2ccc(C#CC3(O)CCCCC3)cc12	i	i	i	i	i
CC(=O)n1nc(-c2ccco2)nc1SCc1ccccc1	i	nt	i	55.1	nt
O=C(C[C@@H]1C=C[C@H](NC(=O)Nc2ccc(F)cc2)[C@H](CO)O1)NCc1ccccn1	nt	nt	nt	i	i
Cc1ccc(/C=N\Nc2cn[nH]c(=O)c2Cl)cc1	i	i	i	52.7	nt
Cc1cc2nn(-c3ccc(Cl)cc3)nc2cc1N	i	33	i	nt	i
COc1cc2nc(N(CCCN(C)C)C(=O)c3ccc(S(=O)(=O)N4CCc5ccccc54)cc3)sc2cc1OC	i	i	50	nt	i
FC(F)(F)c1cc(-c2ccccc2)nc(N2CCCCCC2)n1	nt	i	i	i	nt
OC[C@@H]1[C@H](c2ccc(C#Cc3ccccc3)cc2)[C@H]2CN(CC3CCOCC3)CCCCN12	nt	nt	nt	nt	i
O=C(O)C(=O)/C(=C\c1cccc(Cl)c1)c1ccc2ccccc2n1	i	40	i	78	i
N#Cc1c(-c2cccnc2)c2c([nH]c1=O)-c1ccccc1OC2	nt	44	i	i	i
C[C@H]1CN([C@@H](C)CO)C(=O)c2cccc(NS(=O)(=O)c3ccccc3)c2O[C@H]1CN(C)Cc1ccc(Oc2ccccc2)cc1	nt	nt	nt	i	i
